Experimental data reported in ChEMBL document CHEMBL4715738, “In Vitro Antibacterial Activity of Curcumin-Polymyxin B Combinations against Multidrug-Resistant Bacteria Associated with Traumatic Wound Infections” (J Nat Prod, 2016).
Activity calls are given as the source filed them.

Experiments:
Pseudomonas aeruginosa [1] = assay: Synergistic antibacterial activity against Pseudomonas aeruginosa PA14 assessed as fractional inhibitory concentration index measured after 24 hrs in presence of curcumin by checkerboard assay; format: functional
Summary of the method: (§1)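 FICI calculated from combination MICs; ≤0.5 taken as synergy and >0.5–4.0 as additive. Where an MIC was not reached, the dilution above the highest concentration tested was used in the calculation. Run in triplicate and reported as means.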

Pseudomonas aeruginosa [2] = assay: Synergistic antibacterial activity against Pseudomonas aeruginosa PA30 harboring VIM-2 assessed as fractional inhibitory concentration index measured after 24 hrs in presence of curcumin by checkerboard assay; format: functional
Summary of the method: (§2)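 FICI was derived from checkerboard MICs. Synergy was defined as FICI ≤ 0.5 and additive as FICI > 0.5−4.0. Where an MIC was not reached, the dilution above the maximum dose was used in the FICI calculation. Experiments were run in triplicate and reported as means.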

Enterococcus faecium [3] = assay: Synergistic antibacterial activity against vancomycin-resistant Enterococcus faecium OEF65 assessed as fractional inhibitory concentration index measured after 24 hrs in presence of curcumin by checkerboard assay; format: functional; summary of the method: as §2
Acinetobacter baumannii [4] = assay: Antibacterial activity against Acinetobacter baumannii AB14 harboring OXA-23 clone 1 assessed as reduction in bacterial growth incubated for 24 hrs in presence of curcumin; format: functional
[5] = test system: Stenotrophomonas maltophilia; assay: Synergistic antibacterial activity against Stenotrophomonas maltophilia NCTC 10258 assessed as fractional inhibitory concentration index measured after 24 hrs in presence of curcumin by checkerboard assay; format: functional; summary of the method: as §1
Pseudomonas aeruginosa [6] = assay: Synergistic antibacterial activity against Pseudomonas aeruginosa PAO1 assessed as fractional inhibitory concentration index measured after 24 hrs in presence of curcumin by checkerboard assay; format: functional; summary of the method: as §1
Pseudomonas aeruginosa [7] = assay: Antibacterial activity against Pseudomonas aeruginosa PAO1 assessed as reduction in bacterial growth incubated for 24 hrs in presence of curcumin; format: functional
Staphylococcus aureus [8] = assay: Potentiation of polymyxin B-induced antibacterial activity against Staphylococcus aureus ATCC 25923 assessed as fold reduction in polymyxin B MIC measured after 24 hrs in presence of polymyxin B by checkerboard assay; format: functional
Streptococcus pyogenes [9] = assay: Antibacterial activity against Streptococcus pyogenes SPY1 assessed as reduction in bacterial growth incubated for 24 hrs in presence of polymyxin B; format: functional
Streptococcus pyogenes [10] = assay: Potentiation of polymyxin B-induced antibacterial activity against Streptococcus pyogenes SPY1 assessed as fold reduction in polymyxin B MIC measured after 24 hrs in presence of polymyxin B by checkerboard assay; format: functional
Acinetobacter baumannii [11] = assay: Antibacterial activity against Acinetobacter baumannii ATCC 19606 assessed as reduction in bacterial colony formation at 0.5 fold MIC measured after 24 hrs by time kill assay; format: functional, organism-based; conditions: ATCC 19606 = CIP 70.34 = JCM 6841
Summary of the method: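 Time-kill in Mueller-Hinton 2 broth. Inoculum was a 1/1000 dilution of a 16 h overnight culture, about 10^6 CFU/mL, 10 mL per tube. Arms were each agent alone at ×1 MIC, or the combination at ×1 MIC plus ×0.5 MIC partner. Incubated at 37 °C with continuous agitation for 24 h. Samples taken at 0, 2, 4, 6 and 24 h, serially diluted and plated on IsoSensitest agar for CFU counts.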

Pseudomonas aeruginosa [12] = assay: Antibacterial activity against Pseudomonas aeruginosa ATCC 27853 assessed as reduction in bacterial growth incubated for 24 hrs in presence of polymyxin B; format: functional
Streptococcus pyogenes [13] = assay: Antibacterial activity against Streptococcus pyogenes SPY3 assessed as reduction in bacterial growth incubated for 24 hrs in presence of polymyxin B; format: functional
[14] = test system: Stenotrophomonas maltophilia; assay: Antibacterial activity against Stenotrophomonas maltophilia NCTC 10258 assessed as reduction in bacterial growth incubated for 24 hrs in presence of polymyxin B; format: functional
Acinetobacter baumannii [15] = assay: Bactericidal activity against Acinetobacter baumannii NCTC 19606 assessed as bacterial cell death at 0.5 fold MIC measured after 4 to 6 hrs in presence of polymyxin B at MIC by time kill assay relative to control; format: functional; conditions: time 4-6 hrs
Summary of the method: (§3)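 Time-kill in 10 mL Mueller-Hinton 2 broth, 37 °C with continuous agitation, 24 h. Inoculum was a 1/1000 dilution of a 16 h overnight culture, about 10^6 CFU/mL. Single agents at 1× MIC; combination at 1× MIC polymyxin B plus 0.5× MIC curcumin. Samples at 0, 2, 4, 6 and 24 h were serially diluted and plated on IsoSensitest agar for CFU/mL.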

[16] = test system: Stenotrophomonas maltophilia; assay: Antibacterial activity against Stenotrophomonas maltophilia SMB07 assessed as reduction in bacterial growth incubated for 24 hrs in presence of polymyxin B; format: functional
Enterococcus faecium [17] = assay: Antibacterial activity against vancomycin-resistant Enterococcus faecium OEF65 assessed as reduction in bacterial growth incubated for 24 hrs in presence of polymyxin B; format: functional
Staphylococcus aureus [18] = assay: Bactericidal activity against methicillin-resistant Staphylococcus aureus NCTC 12493 assessed as bacterial cell death at 0.5 fold MIC measured after 4 to 6 hrs hrs in presence of polymyxin B at MIC by time kill assay relative to control; format: functional; conditions: time 4-6 hrs; summary of the method: as §3
Pseudomonas aeruginosa [19] = assay: Potentiation of polymyxin B-induced antibacterial activity against Pseudomonas aeruginosa PAO1 assessed as fold reduction in polymyxin B MIC measured after 24 hrs in presence of polymyxin B by checkerboard assay; format: functional
Pseudomonas aeruginosa [20] = assay: Bactericidal activity against Pseudomonas aeruginosa ATCC 27853 assessed as bacterial cell death at 0.5 fold MIC measured after 4 to 6 hrs in presence of polymyxin B at MIC by time kill assay relative to control; format: functional; conditions: time 4-6 hrs; summary of the method: as §3
Enterococcus faecium [21] = assay: Potentiation of polymyxin B-induced antibacterial activity against vancomycin-resistant Enterococcus faecium OEF42 assessed as fold reduction in polymyxin B MIC measured after 24 hrs in presence of polymyxin B by checkerboard assay; format: functional
[22] = test system: Stenotrophomonas maltophilia; assay: Potentiation of polymyxin B-induced antibacterial activity against Stenotrophomonas maltophilia SMB07 assessed as fold reduction in polymyxin B MIC measured after 24 hrs in presence of polymyxin B by checkerboard assay; format: functional

`CC[C@H](C)CCCCC(=O)N[C@@H](CCN)C(=O)N[C@H](C(=O)N[C@@H](CCN)C(=O)N[C@H]1CCNC(=O)[C@H]([C@@H](C)O)NC(=O)[C@H](CCN)NC(=O)[C@H](CCN)NC(=O)[C@H](CC(C)C)NC(=O)[C@@H](Cc2ccccc2)NC(=O)[C@H](CCN)NC1=O)[C@@H](C)O.O=S(=O)(O)O` was tested, and the “fractional inhibitory concentration index (FICI)” value (Pseudomonas aeruginosa [1]) was 0.023, the “fractional inhibitory concentration index (FICI)” value (Pseudomonas aeruginosa [2]) was 0.563 and the “fractional inhibitory concentration index (FICI)” value (Enterococcus faecium [3]) was 0.281. For the same compound, the MIC (Acinetobacter baumannii [4]) was 0.024 µM, the “fractional inhibitory concentration index (FICI)” value [5] was 0.012 and the “fractional inhibitory concentration index (FICI)” value (Pseudomonas aeruginosa [6]) was 0.031. It also gave an MIC (Pseudomonas aeruginosa [7]) of 0.012 µM.

`COc1cc(/C=C/C(=O)CC(=O)/C=C/c2ccc(O)c(OC)c2)ccc1O` [CURCUMIN] was tested, and the “fold change (FC)” value (Staphylococcus aureus [8]) was 3, the MIC (Streptococcus pyogenes [9]) was 43 µM and the “fold change (FC)” value (Streptococcus pyogenes [10]) was 3. The Activity (Acinetobacter baumannii [11]) was “inactive”, the MIC (Pseudomonas aeruginosa [12]) was 174 µM and the MIC (Streptococcus pyogenes [13]) was 43 µM. It also gave an MIC [14] of 22 µM, an Activity (Acinetobacter baumannii [15]) of 100% and an MIC [16] of 22 µM. The MIC (Enterococcus faecium [17]) was 43 µM, the Activity (Staphylococcus aureus [18]) was 100% and the “fold change (FC)” value (Pseudomonas aeruginosa [19]) was 3. The Activity (Pseudomonas aeruginosa [20]) was 100%, the “fold change (FC)” value (Enterococcus faecium [21]) was 3 and the “fold change (FC)” value [22] was 3.
